# This is a sample that favours compounds with a hit; in the whole collection about 1.9% have one here.
# MBD2 inh = inhibitors of MBD2 binding to methylated DNA, primary screen, biochemical, TR-FRET, DNA-binding domain, human; MBD2 binding to methylated oligonucleotide; inhibition, % at 4.4 µM; actives 0.31% (n = 370,000); AID 686964, 2013; in the data active = inhibition above about 13%
# CASP6 VEID inh = human caspase-6 inhibitors, primary screen, biochemical, VEID-R110 fluorescence, single point, set 2; P55212; purified caspase-6, Z-VEID-R110 cleavage fluorescence; inhibition, % at 12.5 µM; actives 0.53% (n = 350,000);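 active = mean inhibition across replicates at least about 35%, with every replicate also reaching that limit, limit read from the data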;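 note: 0% = median of neutral control wells and 100% = no fluorescence left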
# NSD2 HMT inh = NSD2 histone methyltransferase inhibitors, primary screen, biochemical, AlphaScreen, single concentration, set 2. actives 0.54% (n = 310,000). Histone-lysine N-methyltransferase NSD2 (Homo sapiens), O96028. NSD2 peptide methylation, 120 min. inhibition, % at 12.5 µM; in the data active = inhibition above about 50%
# TDP2 absorb = human TDP2 enzyme inhibitors, primary screen, biochemical, epi absorbance, recombinant enzyme. Tyrosyl-DNA phosphodiesterase 2 (Homo sapiens), O95551. T5PNP hydrolysis, p-nitrophenol absorbance 415 nm. inhibition, % at 12.8 µM. actives 0.34% (n = 370,000). AID 720702, 2013;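 active = inhibition above the mean of all tested compounds plus 3 SD, set per campaign, cut at about 25% in these data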;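 note: 0% = DMSO with enzyme and 100% = buffer with substrate but no TDP2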
# Target sequence (O95551 whole entry, looked up): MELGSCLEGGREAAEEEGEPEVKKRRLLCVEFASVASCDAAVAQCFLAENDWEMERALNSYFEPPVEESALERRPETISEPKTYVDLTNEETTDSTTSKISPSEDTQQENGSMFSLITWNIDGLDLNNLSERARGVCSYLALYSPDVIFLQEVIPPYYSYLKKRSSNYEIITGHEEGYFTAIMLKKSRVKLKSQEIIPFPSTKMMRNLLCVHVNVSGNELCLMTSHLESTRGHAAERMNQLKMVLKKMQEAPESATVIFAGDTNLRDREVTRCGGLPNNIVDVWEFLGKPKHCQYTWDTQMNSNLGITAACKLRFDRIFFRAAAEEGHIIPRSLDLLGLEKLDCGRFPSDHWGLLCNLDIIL
#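 test system = human TDP2 enzyme | input = TDP2 enzyme at 120 nM final | medium = 50 mM Tris-HCl pH 7.5 with Mg2+, KCl, DTT, BSA | also added = T5PNP substrate, 5 mM | times = 2 h at 37 °C | technique = epi absorbance | benchmarks = high control without enzyme, low control DMSO plus TDP2 | replication = each compound tested once, singlicate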
# LEDGF integ inh = blockers of LEDGF/p75-dependent integrase strand transfer – biochemical, TR-FRET, high throughput, primary screen | HIV-1 integrase (with human LEDGF/p75) | TR-FRET IN-LEDGF/p75 DNA integration, Eu/Cy5 | inhibition, % at 3.7 µM | actives 0.64% (n = 370,000) | AID 743269, 2014;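 active = inhibition above the screen-wide mean plus 3 SD, cut at about 13% in these data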;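 note: signal is the Cy5 over europium emission ratio at 671 and 618 nm; 0% = plate median of compound wells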
# UHRF1 MBD2 ctr = UHRF1 methylated DNA binding inhibitors, primary screen, counter-screen for MBD2 inhibitor project, biochemical, TR-FRET, human UHRF1, single concentration; UHRF1 binding to methylated oligo; E3 ubiquitin-protein ligase UHRF1 (Homo sapiens), Q96T88; inhibition, % at 4.4 µM; actives 0.75% (n = 370,000); in the data active = inhibition above about 21%;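 note: UHRF1 SRA domain binding a hemimethylated CpG hairpin DNA probe; 0% = median of test compound wells and 100% = reference inhibitor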
# IN multimer up = HIV-1 IN multimer formation enhancers, counter-screen for LEDGF/p75 integration inhibitor project, biochemical, TR-FRET; shares compounds with LEDGF integ inh; TR-FRET HIV-1 integrase multimerization; activation, % at 7.7 µM; actives 17% (n = 2,000); in the data active = activation above about 8.9%
# TR-FRET interf = TR-FRET optical interference artefacts, confirmation, artefact control for LEDGF/p75-dependent integration inhibitor project, biochemical, HIV-1 IN multimerization | AID 1053135, 2014 | inhibition, % at 7.7 µM | 2,000 tested, under 10 active | TR-FRET optical interference counterscreen | shares compounds with LEDGF integ inh;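 active = inhibition above the mean over all tested compounds plus 3 SD, which no compound reached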;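 note: 0% = integrase with antibodies and DMSO and 100% = antibodies without integrase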
# LEDGF integ conf = inhibitors of HIV-1 IN-LEDGF/p75 DNA integration, confirmation, biochemical, TR-FRET. inhibition, % at 3.7 µM. actives 36% (n = 2,000). TR-FRET LEDGF/p75-dependent HIV-1 integration. shares compounds with LEDGF integ inh; in the data active = inhibition above about 14%
# * hit, by the source's call; . = no result shown.
SMILES,MBD2 inh,CASP6 VEID inh,NSD2 HMT inh,TDP2 absorb,LEDGF integ inh,UHRF1 MBD2 ctr,IN multimer up,TR-FRET interf,LEDGF integ conf
Cc1ccc(-c2cnc3c(c2)C(=O)N([C@@H](C)CO)C[C@H](C)[C@H](CN(C)C)O3)cc1,.,-3.3,.,.,.,.,.,.,.
COc1ccccc1OCCSc1nc2ccccc2c(=O)[nH]1,1.9,.,-2.3,-12.2,2.0,1.7,.,.,.
Cc1cc(C(=O)COC(=O)Cc2n[nH]c(=O)c3ccccc23)c(C)n1-c1cccc(C(F)(F)F)c1,-4.1,.,-0.9,0.6,30.4*,2.4,-0.4,2.0,11.2
Cn1c(NC(=O)c2ccccc2)nc(Cc2ccccc2)c1-c1ccccc1,-6.2,.,.,-5.2,23.1*,0.6,0.7,-3.4,31.2*
O=C(O)/C=C/C(=O)N1N=C(c2ccco2)CC1c1ccco1 (configuration not stated),5.7,7.4,-4.1,-10.7,51.3*,18.0,-1.4,7.3,5.2
CCCC[n+]1ccn(C2=C([O-])c3ccccc3C(=O)/C2=N\S(=O)(=O)c2ccccc2)c1,-18.2,.,31.1,-1.1,6.1,-4.3,.,.,.
COc1ccc(OC)c(NC(=O)COC(=O)/C=C/c2ccco2)c1,4.9,25.1,0.3,-20.7,21.7*,15.3,1.1,-5.8,-4.4
CCOC1=CC2=C(C(=O)C(Cl)=CC2=O)[C@@H]2CN(S(=O)(=O)c3ccc(C)cc3)[C@@H](c3ccccc3)[C@H]12,0.9,17.9,.,8.0,18.6*,-3.1,6.6,-33.1,25.9*
NS(=O)(=O)c1ccc(NC(=O)c2ccc3nccnc3c2)cc1,-1.9,-0.1,0.5,-8.4,-0.9,-1.6,.,.,.
C[C@H]1CN([C@@H](C)CO)C(=O)c2cc(C#Cc3ccccn3)cnc2O[C@@H]1CN(C)C(=O)CCN1CCCCC1,.,0.6,.,.,.,.,.,.,.
CN(C)C(=O)C[C@H]1C=C[C@@H](NC(=O)C2CCOCC2)[C@H](CO)O1,.,3.7,.,.,.,.,.,.,.
CN(C)C(=S)NC(=S)Nc1ccc2ccccc2c1,0.7,0.9,.,-0.1,15.9*,0.3,1.0,-3.6,17.5*
CCc1nnc(NC(=O)CSc2nc3[nH]c(=O)cc(O)c3s2)s1,-4.0,14.6,4.5,-1.7,0.7,-1.7,.,.,.
O=C(CSc1nc2ccccc2n1CCc1ccccc1)N1CCOCC1,-4.3,0.1,0.7,1.1,0.4,1.3,.,.,.
Cc1cccc(NC(=O)COC(=O)[C@@H]2CCCN2C(=O)c2cccs2)c1,4.3,-1.2,-0.8,7.5,27.5*,-1.5,0.5,-1.7,-4.3
C[C@@H]1CN([C@H](C)CO)C(=O)Cc2cc(NC(=O)NC3CCCCC3)ccc2O[C@H]1CN(C)CC1CCCCC1,.,3.8,.,.,.,.,.,.,.
CCN1CCCC1CNC(=O)Cn1nc(C)n2c(cc3cc(F)ccc32)c1=O (configuration not stated),10.8,1.1,-0.8,7.6,19.0*,15.7,2.6,-9.2,-2.4

# Bioassay records as filed in PubChem.
